Activity calls are given as the source filed them. No cut-off for these calls is given here.
Key:
[1] = biological target: RAC-alpha serine/threonine-protein kinase (Homo sapiens) (UniProt P31749); experiment: Inhibition of AKT in human Caco-2 cells assessed as reduction in phosphorylation at serine 473 residue at 1 ug/ml incubated for 48 hrs by Western blot analysis; format: cell-based; settings: dose 1.0 µg/ml
Summary of the method: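 Caco-2 cells (0.25 × 10^6/well) were treated at 1 µg/mL for 48 h and lysed in pH 7.4 Tris/NaCl/Triton/EDTA buffer with protease and phosphatase inhibitors. 30 µg protein was run per lane on 4–15% gels and blotted for pSer9-GSK3β, total GSK3β, pSer473-Akt, total Akt and β-catenin, with actin as loading control. Detection was by ECL; n=2, t-test versus DMSO.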

[2] = test system: Caco-2; experiment: Cytostatic activity against human Caco-2 cells assessed as reduction in cell growth at 1 ug/ml preincubated for 15 mins with PD0325901 followed by compound addition and measured after 48 hrs by MTS assay; format: functional, cell-based; settings: dose 1.0 µg/ml
Summary of the method: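 Caco-2 cells were pretreated with 0.5 µM PD0325901 for 15 min, then given compound at 1 µg/mL for 48 h. Viability was measured by MTS at 490 nm; n=3, t-test versus DMSO.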

[3] = test system: SARS-CoV-2; experiment: Antiviral activity against SARS-CoV-2 assessed as reduction in progeny production measured 24 hrs post infection by PFU assay; format: functional, organism-based; settings: Severe acute respiratory syndrome coronavirus 2, 24 h
[4] = biological target: Protein kinase C delta type (Homo sapiens) (UniProt Q05655); experiment: Inhibition of PKCdelta in human Caco-2 cells assessed as ratio of phosphorylated PKCdelta at Ser664 residue to total PKCdelta level at 1 ug/ml incubated for 48 hrs by Western blot analysis (reference value: 0.77); format: cell-based; settings: dose 1.0 µg/ml
Chain of Protein kinase C delta type (Homo sapiens) (Q05655 whole entry, looked up): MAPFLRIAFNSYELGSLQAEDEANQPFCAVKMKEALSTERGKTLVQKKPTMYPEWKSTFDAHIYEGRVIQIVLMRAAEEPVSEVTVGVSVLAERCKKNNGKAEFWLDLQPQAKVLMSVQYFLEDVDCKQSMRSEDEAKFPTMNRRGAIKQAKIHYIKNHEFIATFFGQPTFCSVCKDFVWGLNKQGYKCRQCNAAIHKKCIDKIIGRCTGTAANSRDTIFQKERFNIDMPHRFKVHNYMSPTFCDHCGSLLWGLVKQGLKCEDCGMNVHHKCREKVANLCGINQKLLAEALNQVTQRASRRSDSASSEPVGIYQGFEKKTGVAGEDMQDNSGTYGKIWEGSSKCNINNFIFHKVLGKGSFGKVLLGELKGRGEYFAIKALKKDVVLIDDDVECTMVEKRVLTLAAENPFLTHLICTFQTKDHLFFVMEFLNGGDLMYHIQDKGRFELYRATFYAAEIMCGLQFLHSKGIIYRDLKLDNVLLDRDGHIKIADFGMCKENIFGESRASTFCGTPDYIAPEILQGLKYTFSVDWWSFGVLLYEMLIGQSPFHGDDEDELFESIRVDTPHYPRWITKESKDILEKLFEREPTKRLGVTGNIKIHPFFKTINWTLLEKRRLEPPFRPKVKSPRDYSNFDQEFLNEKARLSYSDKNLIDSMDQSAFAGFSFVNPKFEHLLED

[5] = test system: Caco-2; experiment: Cytostatic activity against human Caco-2 cells assessed as inhibition of cell growth at 1 ug/ml preincubated for 30 mins with CRT0066854 hydrochloride followed by compound addition and measured after 48 hrs by MTS assay; format: functional, cell-based; settings: dose 1.0 µg/ml
Summary of the method: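 Caco-2 cells were pretreated for 30 min with CRT0066854 hydrochloride (2.5 µM; 0.625 and 1.25 µM also tested), then given compound at 1 µg/mL for 48 h. MTS absorbance was read at 490 nm relative to DMSO controls; n=3, t-test.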

[6] = test system: Caco-2; experiment: Upregulation of phosphorylated MEK at Ser217/221 level in human Caco-2 cells at 1 ug/ml preincubated for 30 mins with CRT0066854 hydrochloride followed by compound addition and measured after 48 hrs by Western blot analysis; format: functional, cell-based; settings: dose 1.0 µg/ml
Summary of the method: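 Caco-2 cells (0.25 × 10^6/well) were treated at 1 µg/mL for 48 h, with or without 30 min pretreatment with 2.5 µM CRT0066854. Lysates (30 µg protein) were blotted for pSer217/221-MEK and total MEK, with actin as loading control. Detection was by ECL; n=2, t-test versus DMSO.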

[7] = Cytostatic activity against human Colorectal epithelial cells isolated from patient with well-differentiated colonic adenocarcinoma cultured as organoids assessed as inhibition of cell growth at 0.1 ug/ml incubated for 48 hrs by CellTiter-Glo luminescence assay relative to control; format: functional
Summary of the method: (§1)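 Primary colonic epithelial cells (3 control and 2 CRC patients) were expanded as organoids or spheroids in Matrigel with EGF/noggin/Wnt3a/R-spondin medium. Single cells were seeded at 2500/well and allowed 48 h to form colonoids, then exposed for 48 h at 0.01, 0.1 or 1 µg/mL, with 5FdU at 1 µg/mL as positive control. Viability was read by CellTiter-Glo luminescence versus DMSO or medium control.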

[8] = test system: Zika virus; experiment: Antiviral activity against ZIKV expressing GFP reporter gene measured 24 hrs post infection; format: functional, organism-based
Summary of the method: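 Cells in 96-well plates were exposed to serial concentrations starting at 50 µg/mL and infected with GFP-reporter Zika virus at MOI 1. At 24 h post-infection, cells were fixed in 3.7% PFA and GFP-positive cells were counted by flow cytometry.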

[9] = biological target: T1, Protein kinase C zeta type (Homo sapiens) (UniProt Q05513); experiment: Activation of PKCzeta in human Caco-2 cells assessed as increase in colocalization of PKCzeta and actin in dense cell aggregates at 1 ug/ml measured after 48 hrs by immunostaining analysis; format: cell-based; settings: filed as activator, dose 1.0 µg/ml
T1 sequence (whole entry): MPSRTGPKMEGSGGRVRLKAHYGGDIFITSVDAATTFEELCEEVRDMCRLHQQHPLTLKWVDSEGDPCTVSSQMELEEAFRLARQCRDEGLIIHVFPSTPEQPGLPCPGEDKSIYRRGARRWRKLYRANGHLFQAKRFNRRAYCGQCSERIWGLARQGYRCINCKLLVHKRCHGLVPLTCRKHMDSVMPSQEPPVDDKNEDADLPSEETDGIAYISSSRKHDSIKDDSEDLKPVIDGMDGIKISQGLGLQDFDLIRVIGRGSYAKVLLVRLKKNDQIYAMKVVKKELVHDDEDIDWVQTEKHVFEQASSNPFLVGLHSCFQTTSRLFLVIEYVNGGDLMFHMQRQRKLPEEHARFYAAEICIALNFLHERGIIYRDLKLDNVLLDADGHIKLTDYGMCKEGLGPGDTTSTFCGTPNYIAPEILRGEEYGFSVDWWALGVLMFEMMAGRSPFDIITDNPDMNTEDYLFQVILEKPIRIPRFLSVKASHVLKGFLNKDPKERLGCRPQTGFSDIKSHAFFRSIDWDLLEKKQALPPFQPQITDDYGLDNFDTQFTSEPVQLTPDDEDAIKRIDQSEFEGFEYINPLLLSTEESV
Summary of the method: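 Caco-2 cells were seeded at 40 000/well and treated for 48 h as in the viability assay. They were fixed in 3.7% PFA for 20 min and permeabilised in HBSS/0.5% Triton X100/1% BSA. Anti-PKCζ (1/50) or anti-PKCα (1/200) was applied overnight at 4°C, then Alexa 488 secondary for 45 min. Phalloidin and Hoechst counterstained the cells before confocal imaging; PKCα signal was quantified by immunofluorescence.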

[10] = test system: Caco-2; experiment: Induction of apoptosis in human Caco-2 cells assessed as increase in active caspase 3 level; format: functional, cell-based
[11] = test system: Caco-2; experiment: Induction of morphological changes in human Caco-2 cells assessed as reorganization of epithelial tissue architecture by measuring effect on actin density at 1 ug/ml preincubated for 30 mins with CRT0066854 hydrochloride followed by compound addition and measured after 48 hrs by Hoechst 3342 and phalloidin staining based confocal microscopic analysis; format: functional, cell-based; settings: dose 1.0 µg/ml
Summary of the method: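 CRT0066854 hydrochloride (2.5 µM) was added to Caco-2 cells 30 min before compound at 1 µg/mL. After 48 h, nuclei and actin cytoskeleton were labelled and confocal views taken with a 20X objective; duplicates from one experiment.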

[12] = test system: Colorectal epithelial cell; experiment: Cytostatic activity against human Colorectal epithelial cells isolated from patient with well-differentiated colonic adenocarcinoma cultured as organoids at 1 ug/ml incubated for 48 hrs by CellTiter-Glo luminescence assay; format: functional, cell-based; settings: dose 1.0 µg/ml; summary of the method: as §1
[13] = test system: Caco-2; experiment: Cytostatic activity against human Caco-2 cells assessed as inhibition of cell growth at 1 ug/ml incubated for 48 hrs by MTS assay relative to control; format: functional
Summary of the method: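 Caco-2 cells were seeded at 40 000/well 48 h before dosing. Compound was diluted from a 10 mg/mL DMSO stock into medium (0.125, 0.5 or 1 µg/mL final; DMSO ≤0.01%) and added in triplicate for 48 h. Viability was read by MTS absorbance at 490 nm and expressed relative to the DMSO control.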

Chain of RAC-alpha serine/threonine-protein kinase (Homo sapiens) (P31749 whole entry): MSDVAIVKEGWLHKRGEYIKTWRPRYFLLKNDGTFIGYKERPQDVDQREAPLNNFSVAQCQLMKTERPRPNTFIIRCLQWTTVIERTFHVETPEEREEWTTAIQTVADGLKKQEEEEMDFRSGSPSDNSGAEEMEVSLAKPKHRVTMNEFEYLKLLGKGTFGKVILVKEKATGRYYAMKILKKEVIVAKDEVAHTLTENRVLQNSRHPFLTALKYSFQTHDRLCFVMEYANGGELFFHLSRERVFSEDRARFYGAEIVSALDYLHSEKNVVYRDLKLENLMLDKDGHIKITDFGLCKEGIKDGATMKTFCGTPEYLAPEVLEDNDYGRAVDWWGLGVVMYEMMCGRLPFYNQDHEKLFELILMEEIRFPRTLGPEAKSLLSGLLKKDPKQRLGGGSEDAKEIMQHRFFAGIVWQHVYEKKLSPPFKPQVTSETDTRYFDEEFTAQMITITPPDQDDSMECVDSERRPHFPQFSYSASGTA

SMILES | inhibition [1] | Activity [2] | IC50 [3] [µM] | Ratio [4] | Activity [5] | Activity [6] | inhibition at 0.1 µg/mL [7] [%] | IC50 [8] [µM] | Activity [9] | Activity [10] | Activity [11] | Activity [12] | inhibition at 1 µg/mL [13] [%]
C=C(C)[C@]12C[C@@H](C)[C@@]34O[C@](/C=C/C=C/CCCCCCCCC)(O[C@@H]1[C@@H]3[C@@H]1O[C@]1(CO)[C@@H](O)[C@]1(O)C(=O)C(C)=C[C@H]14)O2 | Active | inactive | 64.2 | 0.73 | inactive | Active | 40 | > 50 | Active | inactive | inactive | Active | –
C=C(C)[C@]12C[C@@H](C)[C@@]34O[C@](/C=C/[C@@H]5O[C@H]5CCCCCCCCC)(O[C@@H]1[C@@H]3[C@@H]1O[C@]1(CO)[C@@H](O)[C@]1(O)C(=O)C(C)=C[C@H]14)O2 | Active | – | – | – | inactive | Active | 40 | – | – | inactive | – | Active | 30

— ChEMBL document CHEMBL5325455, “Daphnanes diterpenes from the latex of Hura crepitans L. and their PKCζ-dependent anti-proliferative activity on colorectal cancer cells” (Bioorg Med Chem, 2023)
